In ChEMBL document CHEMBL4038328, “Structure-Guided Optimization of HIV Integrase Strand Transfer Inhibitors” (J Med Chem, 2017):

Experiments:
[1] = test system: Human immunodeficiency virus 1; assay: Selectivity ratio of EC50 for VSV-G pseudotyped HIV1 harboring integrase G118R mutant infected in HOS cells to EC50 for VSV-G pseudotyped HIV1 harboring wild-type integrase infected in HOS cells; format: functional
In short: (§1)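 Fold change is the EC50 against the mutant-IN vector divided by the EC50 against the WT-IN vector. Both come from the single-round luciferase infectivity assay in HOS cells, with a 3 h compound pretreatment followed by 48 h infection.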

[2] = test system: Human immunodeficiency virus 1; assay: Selectivity ratio of EC50 for VSV-G pseudotyped HIV1 harboring integrase T66I mutant infected in HOS cells to EC50 for VSV-G pseudotyped HIV1 harboring wild-type integrase infected in HOS cells; format: functional; in short: as §1
[3] = test system: Human immunodeficiency virus 1; assay: Selectivity ratio of EC50 for VSV-G pseudotyped HIV1 harboring integrase N155H mutant infected in HOS cells to EC50 for VSV-G pseudotyped HIV1 harboring wild-type integrase infected in HOS cells; format: functional; in short: as §1
[4] = Inhibition of HIV1 integrase strand transfer activity using 5'-end 32P labeled DNA substrate measured after 2 hrs by PAGE based phosphor imaging method; parameters: species or system Human immunodeficiency virus 1
In short: (§2)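 Gel-based assay, Mg2+ cofactor: 400 nM integrase with 20 nM DNA substrate 5′-32P-labeled on transferred strand in 50 mM MOPS pH 7.2, 7.5 mM MgCl2, 14 mM 2-mercaptoethanol, inhibitor or DMSO; 2 h at 37 °C. Stopped with formamide/SDS loading buffer; products resolved on 16% denaturing polyacrylamide gels, quantified by phosphorimaging.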

[5] = test system: Human immunodeficiency virus 1; assay: Selectivity ratio of EC50 for VSV-G pseudotyped HIV1 harboring integrase R263K mutant infected in HOS cells to EC50 for VSV-G pseudotyped HIV1 harboring wild-type integrase infected in HOS cells; format: functional; in short: as §1
[6] = test system: Human immunodeficiency virus 1; assay: Antiviral activity against VSV-G pseudotyped HIV1 harboring integrase Y143R mutant infected in HOS cells pretreated […] for 3 hrs followed by viral infection measured after 48 hrs by luciferase reporter gene assay; format: functional, cell-based; details: Human immunodeficiency virus 1, HOS
In short: (§3)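 Single-round luciferase HIV-1 vector (pNLNgoMIVR−ΔLUC carrying WT or mutant IN) was pseudotyped with VSV-g by calcium phosphate co-transfection of 293 cells, and supernatant was harvested after 48 h. HOS cells were seeded at 4000/well in DMEM with 5% FBS and 5% newborn calf serum. They were pretreated 3 h at 37 °C with 5–0.0001 μM (11 serial dilutions), then infected for 48 h. Luminescence was normalized to untreated cells, and EC50 came from nonlinear regression.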

[7] = test system: Human immunodeficiency virus 1; assay: Selectivity ratio of EC50 for VSV-G pseudotyped HIV1 harboring integrase Y143R mutant infected in HOS cells to EC50 for VSV-G pseudotyped HIV1 harboring wild-type integrase infected in HOS cells; format: functional; in short: as §1
[8] = test system: Human immunodeficiency virus 1; assay: Antiviral activity against VSV-G pseudotyped HIV1 harboring wild-type integrase infected in HOS cells pretreated […] for 3 hrs followed by viral infection measured after 48 hrs by luciferase reporter gene assay; format: functional, cell-based; details: Human immunodeficiency virus 1, HOS; in short: as §3
[9] = test system: Human immunodeficiency virus 1; assay: Selectivity ratio of EC50 for VSV-G pseudotyped HIV1 harboring integrase G140S/Q148H mutant infected in HOS cells to EC50 for VSV-G pseudotyped HIV1 harboring wild-type integrase infected in HOS cells; format: functional; in short: as §1
[10] = test system: Human immunodeficiency virus 1; assay: Antiviral activity against VSV-G pseudotyped HIV1 harboring integrase N155H mutant infected in HOS cells pretreated […] for 3 hrs followed by viral infection measured after 48 hrs by luciferase reporter gene assay; format: functional, cell-based; details: Human immunodeficiency virus 1, HOS; in short: as §3
[11] = Inhibition of HIV1 integrase 3' processing activity using 5'-end 32P labeled DNA substrate measured after 2 hrs by PAGE based phosphor imaging method; parameters: species or system Human immunodeficiency virus 1; in short: as §2
[12] = test system: Human immunodeficiency virus 1; assay: Antiviral activity against VSV-G pseudotyped HIV1 harboring integrase T66I mutant infected in HOS cells pretreated […] for 3 hrs followed by viral infection measured after 48 hrs by luciferase reporter gene assay; format: functional, cell-based; details: Human immunodeficiency virus 1, HOS; in short: as §3
[13] = test system: Human immunodeficiency virus 1; assay: Antiviral activity against VSV-G pseudotyped HIV1 harboring integrase H51Y/R263K double mutant infected in HOS cells pretreated […] for 3 hrs followed by viral infection measured after 48 hrs by luciferase reporter gene assay; format: functional, cell-based; details: Human immunodeficiency virus 1, HOS; in short: as §3
[14] = test system: Human immunodeficiency virus 1; assay: Antiviral activity against VSV-G pseudotyped HIV1 harboring integrase R263K mutant infected in HOS cells pretreated […] for 3 hrs followed by viral infection measured after 48 hrs by luciferase reporter gene assay; format: functional, cell-based; details: Human immunodeficiency virus 1, HOS; in short: as §3
[15] = test system: Human immunodeficiency virus 1; assay: Selectivity ratio of EC50 for VSV-G pseudotyped HIV1 harboring integrase H51Y mutant infected in HOS cells to EC50 for VSV-G pseudotyped HIV1 harboring wild-type integrase infected in HOS cells; format: functional; in short: as §1
[16] = test system: Human immunodeficiency virus 1; assay: Antiviral activity against VSV-G pseudotyped HIV1 harboring integrase G140S/Q148H double mutant infected in HOS cells pretreated […] for 3 hrs followed by viral infection measured after 48 hrs by luciferase reporter gene assay; format: functional, cell-based; details: Human immunodeficiency virus 1, HOS; in short: as §3
[17] = test system: Human immunodeficiency virus 1; assay: Selectivity ratio of EC50 for VSV-G pseudotyped HIV1 harboring integrase E92Q mutant infected in HOS cells to EC50 for VSV-G pseudotyped HIV1 harboring wild-type integrase infected in HOS cells; format: functional; in short: as §1
[18] = test system: Human immunodeficiency virus 1; assay: Antiviral activity against VSV-G pseudotyped HIV1 harboring integrase E92Q mutant infected in HOS cells pretreated […] for 3 hrs followed by viral infection measured after 48 hrs by luciferase reporter gene assay; format: functional, cell-based; details: Human immunodeficiency virus 1, HOS; in short: as §3
[19] = test system: Human immunodeficiency virus 1; assay: Selectivity ratio of EC50 for VSV-G pseudotyped HIV1 harboring integrase H51Y/R263K double mutant infected in HOS cells to EC50 for VSV-G pseudotyped HIV1 harboring wild-type integrase infected in HOS cells; format: functional; in short: as §1
[20] = test system: Human immunodeficiency virus 1; assay: Antiviral activity against VSV-G pseudotyped HIV1 harboring integrase H51Y mutant infected in HOS cells pretreated […] for 3 hrs followed by viral infection measured after 48 hrs by luciferase reporter gene assay; format: functional, cell-based; details: Human immunodeficiency virus 1, HOS; in short: as §3
[21] = test system: Human immunodeficiency virus 1; assay: Antiviral activity against VSV-G pseudotyped HIV1 harboring integrase G118R mutant infected in HOS cells pretreated […] for 3 hrs followed by viral infection measured after 48 hrs by luciferase reporter gene assay; format: functional, cell-based; details: Human immunodeficiency virus 1, HOS; in short: as §3
HOS = assay: (§4) Cytotoxicity against HOS cells assessed as reduction in cell viability after 48 hrs by ATPLite luminescence assay; format: cell-based; details: human, hos, 48 h
In short: (§5)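 HOS cells seeded at 4000 per well the day before, exposed to compounds over 250 to 0.05 μM at 37 °C for 48 h. ATP measured by luminescence after lysis and 20 min signal development at room temperature.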

[22] = test system: Human immunodeficiency virus 1; assay: Antiviral activity against VSV-G pseudotyped HIV1 harboring integrase H51Y mutant infected in HOS cells pretreated […] for 3 hrs followed by viral infection measured after 48 hrs by luciferase reporter gene assay relative to dolutegravir; format: functional
[23] = test system: Human immunodeficiency virus 1; assay: Antiviral activity against VSV-G pseudotyped HIV1 harboring integrase T66I mutant infected in HOS cells pretreated […] for 3 hrs followed by viral infection measured after 48 hrs by luciferase reporter gene assay relative to dolutegravir; format: functional
[24] = test system: Human immunodeficiency virus 1; assay: Antiviral activity against VSV-G pseudotyped HIV1 harboring wild-type integrase infected in HOS cells pretreated […] for 3 hrs followed by viral infection measured after 48 hrs by luciferase reporter gene assay relative to dolutegravir; format: functional
[25] = test system: Human immunodeficiency virus 1; assay: Antiviral activity against VSV-G pseudotyped HIV1 harboring integrase R263K mutant infected in HOS cells pretreated […] for 3 hrs followed by viral infection measured after 48 hrs by luciferase reporter gene assay relative to dolutegravir; format: functional
[26] = test system: Human immunodeficiency virus 1; assay: Antiviral activity against VSV-G pseudotyped HIV1 harboring integrase E92Q mutant infected in HOS cells pretreated […] for 3 hrs followed by viral infection measured after 48 hrs by luciferase reporter gene assay relative to dolutegravir; format: functional
[27] = test system: Human immunodeficiency virus 1; assay: Antiviral activity against VSV-G pseudotyped HIV1 harboring integrase G140S/Q148H double mutant infected in HOS cells pretreated […] for 3 hrs followed by viral infection measured after 48 hrs by luciferase reporter gene assay relative to dolutegravir; format: functional
[28] = test system: Human immunodeficiency virus 1; assay: Antiviral activity against VSV-G pseudotyped HIV1 harboring integrase H51Y/R263K double mutant infected in HOS cells pretreated […] for 3 hrs followed by viral infection measured after 48 hrs by luciferase reporter gene assay relative to dolutegravir; format: functional
[29] = test system: Human immunodeficiency virus 1; assay: Antiviral activity against VSV-G pseudotyped HIV1 harboring integrase Y143R mutant infected in HOS cells pretreated […] for 3 hrs followed by viral infection measured after 48 hrs by luciferase reporter gene assay relative to dolutegravir; format: functional
[30] = test system: Human immunodeficiency virus 1; assay: Antiviral activity against VSV-G pseudotyped HIV1 harboring integrase G118R mutant infected in HOS cells pretreated […] for 3 hrs followed by viral infection measured after 48 hrs by luciferase reporter gene assay relative to dolutegravir; format: functional
[31] = as §4; format: cell-based; details: human, HOS cells; in short: as §5
[32] = test system: Human immunodeficiency virus 1; assay: Antiviral activity against VSV-G pseudotyped HIV1 harboring integrase N155H mutant infected in HOS cells pretreated […] for 3 hrs followed by viral infection measured after 48 hrs by luciferase reporter gene assay relative to dolutegravir; format: functional

Row | Structure (SMILES) | Ratio EC50 [1] | Ratio EC50 [2] | Ratio EC50 [3] | IC50 [4] [nM] | Ratio EC50 [5] | EC50 [6] [nM] | Ratio EC50 [7] | EC50 [8] [nM] | Ratio EC50 [9] | IC50 [11] [nM] | EC50 [12] [nM] | EC50 [13] [nM] | EC50 [14] [nM] | Ratio EC50 [15] | EC50 [16] [nM] | Ratio EC50 [17] | EC50 [18] [nM] | Ratio EC50 [19] | EC50 [20] [nM] | EC50 [21] [nM] | other results
1 | O=C(NCc1ccc(F)cc1F)c1c(NCCO)c2cc(CCCCCO)cnc2n(O)c1=O | 2 | 0.1 | 1 | 2.5 | 1 | 12 | 0.9 | 13 | 1 | 4000 | 1.9 | 31 | 18 | 0.8 | 16 | 0.5 | 6.5 | 2 | 11 | 24 | EC50 [10]: 15 nM; CC50 (HOS): > 250000 nM
2 | COC(=O)CCc1cnc2c(c1)c(NCCO)c(C(=O)NCc1ccc(F)cc1F)c(=O)n2O | 1 | 0.2 | 1 | 3.1 | 2 | 3.8 | 0.9 | 4.1 | 4 | 3200 | 0.62 | 2.5 | 6.5 | 2 | 16 | 0.7 | 2.7 | 0.9 | 6.9 | 4.8 | EC50 [10]: 3.9 nM; CC50 (HOS): > 250000 nM
3 | CC(=O)OCCCc1cnc2c(c1)c(N)c(C(=O)NCc1ccc(F)cc1F)c(=O)n2O | 4 | 0.5 | 4 | 10 | 1 | 2.9 | 2 | 1.4 | 9 | 14300 | 0.75 | 3.9 | 1.8 | 0.6 | 13 | 1 | 1.2 | 3 | 0.8 | 5.9 | EC50 [10]: 5.4 nM; CC50 (HOS): > 250000 nM
4 | Nc1c(C(=O)NCc2ccc(F)cc2F)c(=O)n(O)c2ncc(CCCCCO)cc12 | 4 | 0.7 | 2 | 2.7 | 2 | 3 | 2 | 1.3 | 7 | 8200 | 0.93 | 2.6 | 2.6 | 3 | 9.4 | 3 | 3.8 | 2 | 3.8 | 5.3 | fold change (FC) [22]: 1.19; fold change (FC) [23]: 1.03; fold change (FC) [24]: 0.81; fold change (FC) [25]: 0.24; fold change (FC) [26]: 1.65; EC50 [10]: 2.4 nM; fold change (FC) [27]: 1.62; fold change (FC) [28]: 0.16; fold change (FC) [29]: 0.71; fold change (FC) [30]: 0.41; CC50 at 48 h [31]: > 250000 nM; fold change (FC) [32]: 0.67
5 | COC(=O)CCc1cnc2c(c1)c(N)c(C(=O)NCc1ccc(F)cc1F)c(=O)n2O | 7 | 0.8 | 3 | 3.1 | 0.7 | 0.67 | 1 | 0.67 | 8 | 2900 | 0.53 | 2.4 | 0.5 | 0.9 | 5.3 | 3 | 2 | 3 | 0.63 | 4.8 | fold change (FC) [22]: 0.2; fold change (FC) [23]: 0.59; fold change (FC) [24]: 0.42; fold change (FC) [25]: 0.05; fold change (FC) [26]: 0.87; fold change (FC) [27]: 0.91; fold change (FC) [28]: 0.15; fold change (FC) [29]: 0.16; fold change (FC) [30]: 0.37; CC50 (HOS): > 250000 nM; fold change (FC) [32]: 0.64
